We go through five compounds from ChEMBL document CHEMBL1122730, “Synthesis and pharmacological evaluation of indanpropionic acids as uterine relaxants” (1984).

Molecules are shown by their SMILES.

The species named for assay [1] is Mus musculus. The assay can be described thus: Compounds were evaluated for the percent recovery of the contraction induced by KCL in the isolated mouse uterus at a concentration 10 E -4 M. The format is functional. The gist of the method:
(§1)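 KCl (54 mM) served as agonist in the uterine strip. After the 5-min KCl response with the test agent present, the tissue was washed 20 min and challenged again with KCl for 5 min. The recovery response was expressed as integrated force, as a % of the mean of two initial control KCl responses.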

The species entered for assay [2] is Mus musculus. The assay can be described thus: Compounds were evaluated for the percent recovery of the contraction induced by KCL in the isolated mouse uterus at a concentration 10 E -5M. In kind it is functional. A digest of the protocol:
as §1

The species entered for assay [3] is Mus musculus. The assay can be described thus: Compounds were evaluated for the percent recovery of the contraction induced by PGF2-alpha in the isolated mouse uterus at a concentration 10 E -4 M. The format is functional, tissue-based. The gist of the method:
(§2)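 Recovery after PGF2α challenge: following a 5-min PGF2α (10^-7 M) response with the test agent present, the tissue was washed 20 min with physiological medium, then re-exposed to 10^-7 M PGF2α for 5 min. The integrated contractile force was expressed as a % of the mean of two initial control PGF2α responses.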

The species named for assay [4] is Mus musculus. The assay can be described thus: Compounds were evaluated for the percent recovery of the contraction induced by PGF2-alpha in the isolated mouse uterus at a concentration 10 E -5 M. The format is functional. A digest of the protocol:
as §2

The species entered for assay [5] is Mus musculus. The assay can be described thus: Inhibitory effect against contraction induced by PGF2-alpha in the isolated mouse uterus at a concentration of 10 E -4 M. The format is functional. A digest of the protocol: (§3)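 Uterine strips were equilibrated 30 min, then given two 5-min control responses to PGF2α (10^-7 M), each followed by a 20-min washout. The test agent was in the bath 5 min before 10^-7 M PGF2α was added. The integrated contractile force over 5 min was taken as a % of the mean of the two controls. Agents were dissolved in 0.25 N NaOH and diluted with water to pH 7.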

Assay [6] is filed under the species Mus musculus. The assay can be described thus: Inhibitory effect against contraction induced by PGF2-alpha in the isolated mouse uterus at a concentration of 10 E -5 M. The format is functional. The gist of the method:
as §3

The species entered for assay [7] is Mus musculus. The assay can be described thus: Inhibitory effect against contraction induced by KCL in the isolated mouse uterus at a concentration of 10 E -4 M. The format is functional. A digest of the protocol: (§4)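 KCl (54 mM) replaced PGF2α as the stimulus. After 30-min equilibration, two 5-min control KCl responses were taken, each with a 20-min washout. The test agent was then preincubated 5 min before KCl was added. The integrated force over 5 min was expressed as a % of the mean of the two controls. Compounds were in NaOH, neutralised to pH 7.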

The species entered for assay [8] is Mus musculus. The assay can be described thus: Inhibitory effect against contraction induced by KCL in the isolated mouse uterus at a concentration of 10 E -5 M. In kind it is functional. The gist of the method: as §4
Assay [9] is filed under the species Mus musculus. The assay can be described thus: Inhibitory effect against contraction induced by PGF2-alpha in the isolated mouse uterus at a concentration of 10 E -4M. In kind it is functional. The gist of the method:
as §3

Assay [10] is filed under the species Mus musculus. The assay can be described thus: Compounds were evaluated for the percent recovery of the contraction induced by KCL in the isolated mouse uterus at a concentration 10 E -6M. In kind it is functional. A digest of the protocol: as §1
Assay [11] is filed under the species Mus musculus. The assay can be described thus: Compounds were evaluated for the percent recovery of the contraction induced by PGF2-alpha in the isolated mouse uterus at a concentration 10 E -6 M. In kind it is functional. A digest of the protocol: as §2
Assay [12] is filed under the species Mus musculus. The assay can be described thus: Compounds were evaluated for the percent recovery of the contraction induced by PGF2-alpha in the isolated mouse uterus at a concentration 3X 10 E -5 M. In kind it is functional. The gist of the method: as §2
Assay [13] is filed under the species Mus musculus. The assay can be described thus: (§5) Inhibitory effect for the contraction induced by BaCl2 in [Ca2+] containing buffer in the isolated mouse uterus at a concentration 10 E -4 M. The format is functional. The gist of the method: (§6)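 BaCl2 (2.2 × 10^-4 M) stimulated the uterine strip, in Ca2+-containing or Ca2+-free buffer. Two 5-min control responses were taken, each with a 20-min washout. The test agent was added 5 min before BaCl2. The integrated contractile force was expressed as a % of the mean control response.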

Assay [14] is filed under the species Mus musculus. The assay can be described thus: (§7) Inhibitory effect for the contraction induced by BaCl2 in [Ca2+] free buffer in the isolated mouse uterus at a concentration 10 E -4 M. The format is functional. A digest of the protocol: as §6
The species entered for assay [15] is Mus musculus. The assay can be described thus: Inhibitory effect against contraction induced by KCL in the isolated mouse uterus at a concentration of 10 E -6 M. The format is functional. A digest of the protocol:
as §4

The species entered for assay [16] is Mus musculus. The assay can be described thus: Inhibitory effect against contraction induced by PGF2-alpha in the isolated mouse uterus at a concentration of 10 E -6 M. The format is functional. A digest of the protocol:
as §3

For assay [17], the species on record is Mus musculus. The assay can be described thus: Inhibitory effect against contraction induced by PGF2-alpha in the isolated mouse uterus at a concentration of 3X10 E -5 M. The format is functional. The gist of the method:
as §3

The species named for assay [18] is Mus musculus. The assay is described as §5. In kind it is functional. The gist of the method: as §6
The source holds these as a separate data set.

The species entered for assay [19] is Mus musculus. Described as §7. In kind it is functional. A digest of the protocol: as §6
The source holds these as a separate data set.

In general, inhibition refers to how much of the control response was suppressed. A low value points to a response near the control. In the case of `O=C(O)CCC1(CCC(=O)O)Cc2cc(OCc3ccccc3)ccc2C1=O`, the Recovery in the assay filed under Mus musculus [1] was determined as 105%; in the assay listed under Mus musculus [2], 106%; in the assay listed under Mus musculus [3], 91.1%; in the assay listed under Mus musculus [4], 79.9%. In addition, the inhibition at 100 µM was 6.5% in the assay listed under Mus musculus [5] and 1.9% in the assay listed under Mus musculus [7]. Moreover, the inhibition at 10 µM in the assay filed under Mus musculus [6] was determined as 10.5%; in the assay listed under Mus musculus [8], 8.3%.

For `CCCC1(CCC(=O)O)Cc2cc(OCc3ccccc3)ccc2C1=O` (stereo not drawn), the Recovery came out at 85.3% in the assay filed under Mus musculus [3] and 85.5% in the assay listed under Mus musculus [4]. This compound returned an inhibition at 100 µM in the assay filed under Mus musculus [5] of 42%. The compound further showed an inhibition at 10 µM in the assay filed under Mus musculus [6] of 6.4%.

Regarding `CCC1(CCC(=O)O)Cc2cc(OCc3ccccc3)ccc2C1=O` (stereo not drawn), the Recovery was 70.4% in the assay listed under Mus musculus [3] and 69.3% in the assay listed under Mus musculus [4]. In the assay listed under Mus musculus [9], this compound had an inhibition at 100 µM of 44.4%. In addition, in the assay filed under Mus musculus [6], the inhibition at 10 µM stood at 27.3%.

Turning to `CCC[C@@]1(CCC(=O)O)Cc2cc(OCc3ccccc3)c(OCc3ccccc3)cc2[C@H]1O`, the Recovery was determined as 85.8% in the assay filed under Mus musculus [1]; 84.2% in the assay listed under Mus musculus [2]; 86.1% in the assay listed under Mus musculus [10]; 82.8% in the assay filed under Mus musculus [3]; 81.8% in the assay filed under Mus musculus [4]; 88.7% in the assay listed under Mus musculus [11]. The Recovery was 79.7% in the assay filed under Mus musculus [12], 105% in the assay listed under Mus musculus [13] and 39.4% in the assay listed under Mus musculus [14]. For the same compound, the inhibition at 1 µM in the assay listed under Mus musculus [15] stood at 1.2%; in the assay listed under Mus musculus [16], 0%. Besides, the inhibition at 100 µM in the assay listed under Mus musculus [5] was found to be 67.1%; in the assay filed under Mus musculus [18], 48.1%; in the assay filed under Mus musculus [7], 53.2%; in the assay filed under Mus musculus [19], 88.2%. In addition, the inhibition at 10 µM worked out at 17.2% in the assay listed under Mus musculus [6] and 9.4% in the assay filed under Mus musculus [8]. Further, the inhibition at 30 µM in the assay listed under Mus musculus [17] is 36.4%.

With `CCCCC1(CCC(=O)O)Cc2cc(OCc3ccccc3)ccc2C1O` (stereo not drawn), the values for the Recovery in the assay filed under Mus musculus [3] and in the assay listed under Mus musculus [4] were 104% and 91.7%, respectively. The same compound had an inhibition at 100 µM in the assay listed under Mus musculus [5] of 20.4%. The compound further had an inhibition at 10 µM in the assay filed under Mus musculus [6] of 0.5%.
